In ChEMBL document CHEMBL1926577, “Novel 1,3,4-heterodiazole analogues: synthesis and in-vitro antitumor activity” (2012):

Columns and labels:
Assay type in all cases: functional
CCRF-CEM = experiment: Growth inhibition of human CCRF-CEM cells at 10 uM after 48 hrs by coulter counter method; details: read-out: GI
In short: (§1)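 NCI 60-cell-line panel, single dose. Compound dissolved first in DMSO, then diluted in phosphate-buffered saline so that every final dilution held under 1% DMSO. Duplicate wells received cells at 6 × 10⁴ cells/ml. Controls held PBS/DMSO at the same dilution. Plates were incubated 48 h at 37 °C under 5% CO₂. Cells were then diluted 10-fold in saline and counted on a Coulter counter, with counts corrected for the dilution. Results are given as percent growth inhibition.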

HL-60(TB) = experiment: Growth inhibition of human HL-60(TB) cells at 10 uM after 48 hrs by coulter counter method; details: HL-60, 48 h, read-out: GI
In short: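 Single-dose screen on the NCI 60-line panel (leukemia subpanel). Compound is dissolved in DMSO and diluted in PBS, with final DMSO below 1%. Duplicate wells hold 6 × 10⁴ cells/ml at 37 °C, 5% CO₂, for 48 h. Cells are counted by Coulter counter after 10-fold saline dilution. Read-out is percent growth versus PBS/DMSO controls, expressed as % growth inhibition.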

K562 = experiment: Growth inhibition of human K562 cells at 10 uM after 48 hrs by coulter counter method; details: K562, 48 h, read-out: GI; in short: as §1
MOLT-4 = experiment: Growth inhibition of human MOLT4 cells at 10 uM after 48 hrs by coulter counter method; details: MOLT-4, 48 h, read-out: GI; in short: as §1
RPMI-8226 = experiment: Growth inhibition of human RPMI8226 cells at 10 uM after 48 hrs by coulter counter method; details: RPMI-8226, 48 h, read-out: GI; in short: as §1
SR = experiment: Growth inhibition of human SR cells at 10 uM after 48 hrs by coulter counter method; details: read-out: GI; in short: as §1
A549 = experiment: Growth inhibition of human A549 cells at 10 uM after 48 hrs by coulter counter method; details: A549, 48 h, read-out: GI; in short: as §1
EKVX = experiment: Growth inhibition of human EKVX cells at 10 uM after 48 hrs by coulter counter method; details: read-out: GI; in short: as §1
NCI-H226 = experiment: Growth inhibition of human NCI-H226 cells at 10 uM after 48 hrs by coulter counter method; details: NCI-H226, 48 h, read-out: GI; in short: as §1
NCI-H23 = experiment: Growth inhibition of human NCI-H23 cells at 10 uM after 48 hrs by coulter counter method; details: NCI-H23, 48 h, read-out: GI; in short: as §1
NCI-H322M = experiment: Growth inhibition of human NCI-H322M cells at 10 uM after 48 hrs by coulter counter method; details: read-out: GI; in short: as §1
NCI-H522 = experiment: Growth inhibition of human NCI-H522 cells at 10 uM after 48 hrs by coulter counter method; details: NCI-H522, 48 h, read-out: GI; in short: as §1
HCT-116 = experiment: Growth inhibition of human HCT116 cells at 10 uM after 48 hrs by coulter counter method; details: HCT-116, 48 h, read-out: GI; in short: as §1
HCT-15 = experiment: Growth inhibition of human HCT15 cells at 10 uM after 48 hrs by coulter counter method; details: HCT-15, 48 h, read-out: GI; in short: as §1
HT-29 = experiment: Growth inhibition of human HT-29 cells at 10 uM after 48 hrs by coulter counter method; details: HT-29, 48 h, read-out: GI; in short: as §1
KM12 = experiment: Growth inhibition of human KM12 cells at 10 uM after 48 hrs by coulter counter method; details: KM12, 48 h, read-out: GI; in short: as §1
SF-268 = experiment: Growth inhibition of human SF268 cells at 10 uM after 48 hrs by coulter counter method; details: SF-268, 48 h, read-out: GI; in short: as §1
SF-295 = experiment: Growth inhibition of human SF295 cells at 10 uM after 48 hrs by coulter counter method; details: SF-295, 48 h, read-out: GI; in short: as §1
SNB-19 = experiment: Growth inhibition of human SNB19 cells at 10 uM after 48 hrs by coulter counter method; details: SNB-19, 48 h, read-out: GI; in short: as §1
SNB-75 = experiment: Growth inhibition of human SNB75 cells at 10 uM after 48 hrs by coulter counter method; details: SNB-75, 48 h, read-out: GI; in short: as §1
U-251 = experiment: Growth inhibition of human U251 cells at 10 uM after 48 hrs by coulter counter method; details: U-251, 48 h, read-out: GI; in short: as §1
LOX IMVI = experiment: Growth inhibition of human LOXIMVI cells at 10 uM after 48 hrs by coulter counter method; details: read-out: GI; in short: as §1
Malme-3M = experiment: Growth inhibition of human MALME-3M cells at 10 uM after 48 hrs by coulter counter method; details: read-out: GI; in short: as §1
M14 = experiment: Growth inhibition of human M14 cells at 10 uM after 48 hrs by coulter counter method; details: M14, 48 h, read-out: GI; in short: as §1
MDA-MB-435 = experiment: Growth inhibition of human MDA-MB-435 cells at 10 uM after 48 hrs by coulter counter method; details: MDA-MB-435, 48 h, read-out: GI; in short: as §1
SK-MEL-2 = experiment: Growth inhibition of human SK-MEL-2 cells at 10 uM after 48 hrs by coulter counter method; details: SK-MEL-2, 48 h, read-out: GI; in short: as §1
SK-MEL-28 = experiment: Growth inhibition of human SK-MEL-28 cells at 10 uM after 48 hrs by coulter counter method; details: SK-MEL-28, 48 h, read-out: GI; in short: as §1
SK-MEL-5 = experiment: Growth inhibition of human SK-MEL-5 cells at 10 uM after 48 hrs by coulter counter method; details: SK-MEL-5, 48 h, read-out: GI; in short: as §1
UACC-257 = experiment: Growth inhibition of human UACC257 cells at 10 uM after 48 hrs by coulter counter method; details: UACC-257, 48 h, read-out: GI; in short: as §1
UACC-62 = experiment: Growth inhibition of human UACC62 cells at 10 uM after 48 hrs by coulter counter method; details: UACC-62, 48 h, read-out: GI; in short: as §1
IGROV-1 = experiment: Growth inhibition of human IGROV1 cells at 10 uM after 48 hrs by coulter counter method; details: IGROV-1, 48 h, read-out: GI; in short: as §1
OVCAR-8 = experiment: Growth inhibition of human OVCAR8 cells at 10 uM after 48 hrs by coulter counter method; details: OVCAR-8, 48 h, read-out: GI; in short: as §1
NCI/ADR-RES = experiment: Growth inhibition of human NCI/ADR-RES cells at 10 uM after 48 hrs by coulter counter method; details: read-out: GI; in short: as §1
786-0 = experiment: Growth inhibition of human 786-0 cells at 10 uM after 48 hrs by coulter counter method; details: 786-0, 48 h, read-out: GI; in short: as §1
A498 = experiment: Growth inhibition of human A498 cells at 10 uM after 48 hrs by coulter counter method; details: A498, 48 h, read-out: GI; in short: as §1
ACHN = experiment: Growth inhibition of human ACHN cells at 10 uM after 48 hrs by coulter counter method; details: read-out: GI; in short: as §1
CAKI-1 = experiment: Growth inhibition of human Caki1 cells at 10 uM after 48 hrs by coulter counter method; details: CAKI-1, 48 h, read-out: GI; in short: as §1
SN12C = experiment: Growth inhibition of human SN12C cells at 10 uM after 48 hrs by coulter counter method; details: read-out: GI; in short: as §1
TK-10 = experiment: Growth inhibition of human TK10 cells at 10 uM after 48 hrs by coulter counter method; details: TK-10, 48 h, read-out: GI; in short: as §1
UO-31 = experiment: Growth inhibition of human UO31 cells at 10 uM after 48 hrs by coulter counter method; details: UO-31, 48 h, read-out: GI; in short: as §1
PC-3 = experiment: Growth inhibition of human PC3 cells at 10 uM after 48 hrs by coulter counter method; details: PC-3, 48 h, read-out: GI; in short: as §1
MCF7 = experiment: Growth inhibition of human MCF7 cells at 10 uM after 48 hrs by coulter counter method; details: MCF7, 48 h, read-out: GI; in short: as §1
BT-549 = experiment: Growth inhibition of human BT549 cells at 10 uM after 48 hrs by coulter counter method; details: BT-549, 48 h, read-out: GI; in short: as §1
T47D = experiment: Growth inhibition of human T47D cells at 10 uM after 48 hrs by coulter counter method; details: read-out: GI; in short: as §1
MDA-MB-468 = experiment: Growth inhibition of human MDA-MB-468 cells at 10 uM after 48 hrs by coulter counter method; details: MDA-MB-468, 48 h, read-out: GI; in short: as §1

O=C1N=C2SC(c3ccccc3)=NN2C1=O
inhibition of growth at 10 µM (CCRF-CEM): < 10% | inhibition of growth at 10 µM (HL-60(TB)): < 10% | inhibition of growth at 10 µM (K562): < 10% | inhibition of growth at 10 µM (MOLT-4): < 10% | inhibition of growth at 10 µM (RPMI-8226): 12.6% | inhibition of growth at 10 µM (SR): < 10% | inhibition of growth at 10 µM (A549): < 10% | inhibition of growth at 10 µM (EKVX): < 10% | inhibition of growth at 10 µM (NCI-H226): < 10% | inhibition of growth at 10 µM (NCI-H23): < 10% | inhibition of growth at 10 µM (NCI-H322M): 10.8% | inhibition of growth at 10 µM (NCI-H522): 12.4% | inhibition of growth at 10 µM (HCT-116): < 10% | inhibition of growth at 10 µM (HCT-15): < 10% | inhibition of growth at 10 µM (HT-29): < 10% | inhibition of growth at 10 µM (KM12): < 10% | inhibition of growth at 10 µM (SF-268): < 10% | inhibition of growth at 10 µM (SF-295): < 10% | inhibition of growth at 10 µM (SNB-19): < 10% | inhibition of growth at 10 µM (SNB-75): < 10% | inhibition of growth at 10 µM (U-251): < 10% | inhibition of growth at 10 µM (LOX IMVI): < 10% | inhibition of growth at 10 µM (Malme-3M): < 10% | inhibition of growth at 10 µM (M14): < 10% | inhibition of growth at 10 µM (MDA-MB-435): < 10% | inhibition of growth at 10 µM (SK-MEL-2): < 10% | inhibition of growth at 10 µM (SK-MEL-28): < 10% | inhibition of growth at 10 µM (SK-MEL-5): < 10% | inhibition of growth at 10 µM (UACC-257): 15.5% | inhibition of growth at 10 µM (UACC-62): < 10% | inhibition of growth at 10 µM (IGROV-1): < 10% | inhibition of growth at 10 µM (OVCAR-8): < 10% | inhibition of growth at 10 µM (NCI/ADR-RES): < 10% | inhibition of growth at 10 µM (786-0): < 10% | inhibition of growth at 10 µM (A498): < 10% | inhibition of growth at 10 µM (ACHN): < 10% | inhibition of growth at 10 µM (CAKI-1): < 10% | inhibition of growth at 10 µM (SN12C): < 10% | inhibition of growth at 10 µM (TK-10): < 10% | inhibition of growth at 10 µM (UO-31): 25.7% | inhibition of growth at 10 µM (PC-3): 10.7% | inhibition of growth at 10 µM (MCF7): < 10% | inhibition of growth at 10 µM (BT-549): < 10% | inhibition of growth at 10 µM (T47D): < 10% | inhibition of growth at 10 µM (MDA-MB-468): < 10%
